This note sets out measurements from ChEMBL document CHEMBL1131235, “(R)-(+)-2-[[[3-(Morpholinomethyl)-2H-chromen-8-yl]oxy]methyl] morpholine methanesulfonate: a new selective rat 5-hydroxytryptamine1B receptor antagonist” (J Med Chem, 1998).

SMILES strings stand for the structures. pKi: −log10 of the molar value. Where only a bound is given, the exact number is not on record here.

For assay [1], the target named is T1, Adrenergic receptor alpha-1 (Rattus norvegicus, UniProt P15823+P23944+P43140).
T1 sequence (P15823 whole entry): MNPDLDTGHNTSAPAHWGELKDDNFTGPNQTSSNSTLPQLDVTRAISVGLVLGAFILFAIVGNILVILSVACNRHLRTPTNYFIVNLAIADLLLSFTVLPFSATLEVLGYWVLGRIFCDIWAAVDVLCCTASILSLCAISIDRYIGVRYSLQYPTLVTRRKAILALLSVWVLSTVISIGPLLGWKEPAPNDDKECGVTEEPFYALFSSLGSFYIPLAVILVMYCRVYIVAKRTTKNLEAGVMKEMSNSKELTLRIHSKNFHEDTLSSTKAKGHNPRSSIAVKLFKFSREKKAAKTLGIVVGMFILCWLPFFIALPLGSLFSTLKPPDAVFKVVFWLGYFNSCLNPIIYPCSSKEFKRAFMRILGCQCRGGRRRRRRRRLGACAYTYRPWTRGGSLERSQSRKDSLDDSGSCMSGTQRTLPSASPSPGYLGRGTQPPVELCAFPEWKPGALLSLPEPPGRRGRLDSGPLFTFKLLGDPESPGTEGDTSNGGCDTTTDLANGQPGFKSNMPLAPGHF
T1 sequence (P23944 whole entry): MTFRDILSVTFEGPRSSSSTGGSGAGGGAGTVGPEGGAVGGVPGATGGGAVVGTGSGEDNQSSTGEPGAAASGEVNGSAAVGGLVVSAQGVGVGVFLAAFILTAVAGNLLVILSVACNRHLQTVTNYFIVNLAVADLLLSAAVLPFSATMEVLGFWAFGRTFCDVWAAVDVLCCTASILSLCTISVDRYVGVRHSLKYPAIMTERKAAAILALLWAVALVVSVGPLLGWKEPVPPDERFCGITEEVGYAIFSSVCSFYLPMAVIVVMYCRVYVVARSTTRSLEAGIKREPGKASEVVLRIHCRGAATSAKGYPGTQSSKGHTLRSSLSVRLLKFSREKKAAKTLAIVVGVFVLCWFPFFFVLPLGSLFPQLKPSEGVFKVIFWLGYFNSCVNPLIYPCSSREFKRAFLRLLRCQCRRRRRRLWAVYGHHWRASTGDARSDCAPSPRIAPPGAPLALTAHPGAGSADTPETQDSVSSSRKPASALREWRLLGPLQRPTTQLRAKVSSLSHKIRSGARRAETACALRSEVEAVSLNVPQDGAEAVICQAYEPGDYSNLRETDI
T1 sequence (P43140 whole entry): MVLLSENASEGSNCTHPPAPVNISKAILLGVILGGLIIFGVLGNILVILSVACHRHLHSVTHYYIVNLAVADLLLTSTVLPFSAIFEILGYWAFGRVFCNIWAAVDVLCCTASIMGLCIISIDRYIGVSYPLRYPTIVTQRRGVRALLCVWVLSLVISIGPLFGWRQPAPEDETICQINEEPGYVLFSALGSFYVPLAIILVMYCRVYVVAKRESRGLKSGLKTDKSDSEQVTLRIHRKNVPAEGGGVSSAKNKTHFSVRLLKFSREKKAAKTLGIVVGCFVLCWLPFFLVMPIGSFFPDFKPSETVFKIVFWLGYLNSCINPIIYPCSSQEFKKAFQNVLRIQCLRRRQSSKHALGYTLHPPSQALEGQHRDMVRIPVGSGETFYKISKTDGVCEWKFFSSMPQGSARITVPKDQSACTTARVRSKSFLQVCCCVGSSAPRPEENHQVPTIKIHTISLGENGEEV
The assay can be described thus: Binding affinity against Alpha-1 adrenergic receptor in rat cortex using [3H]prazosin as the radioligand. Format: tissue-based, Brain. Put shortly: (§1)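 Binding by the Jackson et al. method. 5-HT1A used [3H]OH-DPAT on rat hippocampus. α1 used [3H]prazosin, α2 [3H]RX821002 and β [3H]dihydroalprenolol, all on rat cortex. D1 used [3H]SCH-23390 on rat striatum. D2 used [3H]raclopride on LtkhD2A cell membranes.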

The target of a further assay is Adrenergic receptor beta (Rattus norvegicus, UniProt P18090+P10608+P26255). The assay can be described thus: Binding affinity against Beta adrenergic receptor in rat cortex using [3H]dihydroalprenolol as the radioligand. In outline: as §1
Assay [2] has as its target Sigma non-opioid intracellular receptor 1 (Rattus norvegicus, UniProt Q9R0C9). The experiment in a line: Binding affinity against sigma receptor from rat whole brains using [3H]DTG as the radioligand. Put shortly: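 Whole rat brain membranes labelled with [3H]DTG (N,N-di(o-tolyl)guanidine), following Ross.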
The next assay deals with D(1A) dopamine receptor (Rattus norvegicus, UniProt P18901). The assay can be described thus: Binding affinity against Dopamine receptor D1 in rat striatum using [3H]-SCH- 23390 as the radioligand. Format: tissue-based. In outline:
as §1

Assay [3] concerns the target 5-HT1B & 5-HT1D (Bos taurus). The experiment in a line: Binding affinity against 5-hydroxytryptamine 1B receptor - 5-hydroxytryptamine 1D receptor using [3H]5-HT as the radioligand.

D(1A) dopamine receptor, sequence (P18901 whole entry): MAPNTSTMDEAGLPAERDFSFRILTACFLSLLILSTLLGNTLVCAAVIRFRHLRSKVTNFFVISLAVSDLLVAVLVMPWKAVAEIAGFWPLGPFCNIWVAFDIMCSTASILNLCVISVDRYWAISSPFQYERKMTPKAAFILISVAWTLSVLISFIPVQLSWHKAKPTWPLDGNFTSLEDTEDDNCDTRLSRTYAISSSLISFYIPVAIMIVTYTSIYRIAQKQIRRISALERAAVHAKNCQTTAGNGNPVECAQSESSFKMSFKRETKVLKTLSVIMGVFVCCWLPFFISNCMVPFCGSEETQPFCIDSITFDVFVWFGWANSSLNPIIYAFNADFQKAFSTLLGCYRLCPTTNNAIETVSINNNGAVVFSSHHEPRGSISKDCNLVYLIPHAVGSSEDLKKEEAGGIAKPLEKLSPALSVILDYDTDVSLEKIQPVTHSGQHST
Sigma non-opioid intracellular receptor 1, sequence (Q9R0C9 whole entry): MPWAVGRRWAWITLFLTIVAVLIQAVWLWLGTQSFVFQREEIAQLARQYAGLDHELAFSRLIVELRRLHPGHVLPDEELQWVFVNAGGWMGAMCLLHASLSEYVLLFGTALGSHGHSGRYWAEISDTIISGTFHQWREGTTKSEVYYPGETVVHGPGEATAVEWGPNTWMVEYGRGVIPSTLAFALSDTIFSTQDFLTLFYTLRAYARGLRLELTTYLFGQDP

With `C1=C(CN2CCOCC2)COc2c1cccc2OC[C@H]1CNCCO1.CS(=O)(=O)O`, the Ki (as a rule, a measure of affinity in units of concentration, obtained from inhibition or displacement) in assay [1] was > 10 µM; at Adrenergic receptor beta, > 10 µM; in assay [3] it was 0.63 µM. For the same molecule, the pKi (in assay [2]; at D(1A) dopamine receptor) was < 5.00 each time.
On to `C1=C(CN2CCOCC2)COc2c1cccc2OC[C@@H]1CNCCO1.Cl`, for which the results for the Ki (in assay [1]; at Adrenergic receptor beta; in assay [3]) were > 10 µM, 10 µM and > 10 µM, respectively. Further, the pKi (in assay [2]; on D(1A) dopamine receptor) was < 5.00 throughout.
